From ChEMBL document CHEMBL1152560, “Substituted 2-arylbenzothiazoles as kinase inhibitors: hit-to-lead optimization” (Bioorg Med Chem, 2009)
pIC50: −log10 of the molar value.

Tests used:
[1] = target: Mitogen-activated protein kinase 8 (Homo sapiens) (UniProt P45983); assay: Residual activity of JNK1 at 0.1 uM by microplate scintillation counting
[2] = target: Serine/threonine-protein kinase SIK2 (Homo sapiens) (UniProt Q9H0K1); assay: Residual activity of SNF1LK2 at 10 uM by microplate scintillation counting
[3] = target: Vascular endothelial growth factor receptor 3 (Homo sapiens, UniProt P35916); assay: Inhibition of VEGFR3 by microplate scintillation counting
Summary of the method: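 Radiometric FlashPlate assay using recombinant kinase (10–200 ng/well) with poly(Glu,Tyr)4:1 substrate. Buffer: 60 mM HEPES-NaOH pH 7.5, 3 mM MgCl2, 3 mM MnCl2, 3 µM orthovanadate, 1.2 mM DTT, PEG 20000, 1 µM [γ-33P]-ATP. Run 80 min at 30 °C, stopped with H3PO4, and 33P incorporation counted.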

[4] = target: T1, Ephrin type-B receptor 3 (Homo sapiens) (UniProt P54753); assay: Residual activity of EPHB3 at 1 uM by microplate scintillation counting
T1 sequence (whole entry): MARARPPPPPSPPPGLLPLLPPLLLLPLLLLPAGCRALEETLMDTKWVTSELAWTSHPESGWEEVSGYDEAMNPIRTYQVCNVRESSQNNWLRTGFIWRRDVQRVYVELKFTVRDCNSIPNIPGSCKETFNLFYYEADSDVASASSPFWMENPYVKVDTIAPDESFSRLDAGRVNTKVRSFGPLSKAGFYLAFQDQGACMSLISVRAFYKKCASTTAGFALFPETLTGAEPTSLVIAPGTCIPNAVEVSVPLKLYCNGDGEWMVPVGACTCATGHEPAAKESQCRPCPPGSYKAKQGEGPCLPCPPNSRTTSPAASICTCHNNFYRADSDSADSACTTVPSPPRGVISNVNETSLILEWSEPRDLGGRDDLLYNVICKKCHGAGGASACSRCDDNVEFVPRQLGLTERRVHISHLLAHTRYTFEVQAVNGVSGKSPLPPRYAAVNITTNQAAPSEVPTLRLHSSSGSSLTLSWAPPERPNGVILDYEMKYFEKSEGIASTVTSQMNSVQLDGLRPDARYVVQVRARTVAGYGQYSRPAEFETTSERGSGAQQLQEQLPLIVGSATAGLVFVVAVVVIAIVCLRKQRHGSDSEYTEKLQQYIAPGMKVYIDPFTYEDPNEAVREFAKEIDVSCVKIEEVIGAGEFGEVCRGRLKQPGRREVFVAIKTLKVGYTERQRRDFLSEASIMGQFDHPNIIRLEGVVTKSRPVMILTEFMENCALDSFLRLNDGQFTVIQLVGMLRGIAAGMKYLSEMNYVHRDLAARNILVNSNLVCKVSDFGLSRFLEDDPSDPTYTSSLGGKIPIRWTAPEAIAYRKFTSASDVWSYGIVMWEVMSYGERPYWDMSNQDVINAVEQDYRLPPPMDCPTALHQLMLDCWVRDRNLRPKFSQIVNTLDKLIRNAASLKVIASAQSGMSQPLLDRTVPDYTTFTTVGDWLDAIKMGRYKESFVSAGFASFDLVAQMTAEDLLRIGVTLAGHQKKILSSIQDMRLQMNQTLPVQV

[5] = target: Receptor tyrosine-protein kinase erbB-2 (Homo sapiens, UniProt P04626); assay: Residual activity of ERBB2 at 10 uM by microplate scintillation counting
[6] = target: Serine/threonine-protein kinase PLK1 (Homo sapiens) (UniProt P53350); assay: Residual activity of PLK1 at 10 uM by microplate scintillation counting
[7] = target: Casein kinase I isoform epsilon (Homo sapiens) (UniProt P49674); assay: Residual activity of CK1epsilon at 10 uM by microplate scintillation counting
[8] = target: Mitogen-activated protein kinase kinase kinase 8 (Homo sapiens) (UniProt P41279); assay: Residual activity of COT at 10 uM by microplate scintillation counting
[9] = target: T2, Serine/threonine-protein kinase Nek11 (Homo sapiens) (UniProt Q8NG66); assay: Residual activity of NEK11 at 0.1 uM by microplate scintillation counting
T2 sequence (whole entry): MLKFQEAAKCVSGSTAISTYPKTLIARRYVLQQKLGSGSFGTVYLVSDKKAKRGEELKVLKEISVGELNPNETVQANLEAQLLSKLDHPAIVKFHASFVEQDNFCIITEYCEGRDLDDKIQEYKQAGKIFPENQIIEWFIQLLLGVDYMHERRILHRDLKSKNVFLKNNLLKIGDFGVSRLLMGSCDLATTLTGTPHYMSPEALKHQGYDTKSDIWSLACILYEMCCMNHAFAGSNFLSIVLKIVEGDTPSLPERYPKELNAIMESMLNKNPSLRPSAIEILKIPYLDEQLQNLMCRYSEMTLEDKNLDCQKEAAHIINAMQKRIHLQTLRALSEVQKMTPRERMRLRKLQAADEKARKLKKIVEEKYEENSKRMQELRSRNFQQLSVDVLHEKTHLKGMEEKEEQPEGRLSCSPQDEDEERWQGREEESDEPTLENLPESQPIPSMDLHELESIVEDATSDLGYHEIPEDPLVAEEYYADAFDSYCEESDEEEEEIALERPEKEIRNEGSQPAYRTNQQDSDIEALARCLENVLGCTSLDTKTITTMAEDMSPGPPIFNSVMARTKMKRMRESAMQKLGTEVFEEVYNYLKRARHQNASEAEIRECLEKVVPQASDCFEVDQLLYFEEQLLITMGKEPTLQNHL

[10] = target: T3, Serine/threonine-protein kinase Chk1 (Homo sapiens) (UniProt O14757); assay: Residual activity of CHK1 at 10 uM by microplate scintillation counting
T3 sequence (whole entry): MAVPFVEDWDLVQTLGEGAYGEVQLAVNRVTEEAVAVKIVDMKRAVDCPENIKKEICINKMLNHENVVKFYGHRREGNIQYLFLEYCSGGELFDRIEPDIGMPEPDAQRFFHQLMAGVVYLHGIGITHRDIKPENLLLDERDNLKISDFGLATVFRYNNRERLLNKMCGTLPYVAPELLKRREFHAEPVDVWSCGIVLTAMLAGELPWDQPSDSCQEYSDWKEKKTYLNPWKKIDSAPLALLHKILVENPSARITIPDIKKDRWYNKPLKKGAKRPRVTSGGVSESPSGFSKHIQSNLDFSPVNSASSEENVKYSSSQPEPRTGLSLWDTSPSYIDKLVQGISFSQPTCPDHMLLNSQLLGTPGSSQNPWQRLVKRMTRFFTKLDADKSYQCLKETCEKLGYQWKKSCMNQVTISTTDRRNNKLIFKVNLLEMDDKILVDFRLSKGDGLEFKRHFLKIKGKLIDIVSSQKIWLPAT

Casein kinase I isoform epsilon (Homo sapiens), sequence (P49674 whole entry, looked up, canonical isoform): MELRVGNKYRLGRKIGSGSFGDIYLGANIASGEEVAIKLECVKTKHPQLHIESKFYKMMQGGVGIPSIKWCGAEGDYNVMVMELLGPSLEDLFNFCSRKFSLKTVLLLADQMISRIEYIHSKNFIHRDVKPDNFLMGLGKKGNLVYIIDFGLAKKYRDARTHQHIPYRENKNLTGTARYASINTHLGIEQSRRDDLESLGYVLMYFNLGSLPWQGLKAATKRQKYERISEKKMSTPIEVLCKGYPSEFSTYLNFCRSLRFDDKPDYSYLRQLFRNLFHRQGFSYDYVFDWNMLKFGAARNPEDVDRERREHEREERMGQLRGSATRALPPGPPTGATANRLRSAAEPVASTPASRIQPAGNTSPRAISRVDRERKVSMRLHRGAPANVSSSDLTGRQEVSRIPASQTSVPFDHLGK
Vascular endothelial growth factor receptor 3, sequence (P35916 whole entry): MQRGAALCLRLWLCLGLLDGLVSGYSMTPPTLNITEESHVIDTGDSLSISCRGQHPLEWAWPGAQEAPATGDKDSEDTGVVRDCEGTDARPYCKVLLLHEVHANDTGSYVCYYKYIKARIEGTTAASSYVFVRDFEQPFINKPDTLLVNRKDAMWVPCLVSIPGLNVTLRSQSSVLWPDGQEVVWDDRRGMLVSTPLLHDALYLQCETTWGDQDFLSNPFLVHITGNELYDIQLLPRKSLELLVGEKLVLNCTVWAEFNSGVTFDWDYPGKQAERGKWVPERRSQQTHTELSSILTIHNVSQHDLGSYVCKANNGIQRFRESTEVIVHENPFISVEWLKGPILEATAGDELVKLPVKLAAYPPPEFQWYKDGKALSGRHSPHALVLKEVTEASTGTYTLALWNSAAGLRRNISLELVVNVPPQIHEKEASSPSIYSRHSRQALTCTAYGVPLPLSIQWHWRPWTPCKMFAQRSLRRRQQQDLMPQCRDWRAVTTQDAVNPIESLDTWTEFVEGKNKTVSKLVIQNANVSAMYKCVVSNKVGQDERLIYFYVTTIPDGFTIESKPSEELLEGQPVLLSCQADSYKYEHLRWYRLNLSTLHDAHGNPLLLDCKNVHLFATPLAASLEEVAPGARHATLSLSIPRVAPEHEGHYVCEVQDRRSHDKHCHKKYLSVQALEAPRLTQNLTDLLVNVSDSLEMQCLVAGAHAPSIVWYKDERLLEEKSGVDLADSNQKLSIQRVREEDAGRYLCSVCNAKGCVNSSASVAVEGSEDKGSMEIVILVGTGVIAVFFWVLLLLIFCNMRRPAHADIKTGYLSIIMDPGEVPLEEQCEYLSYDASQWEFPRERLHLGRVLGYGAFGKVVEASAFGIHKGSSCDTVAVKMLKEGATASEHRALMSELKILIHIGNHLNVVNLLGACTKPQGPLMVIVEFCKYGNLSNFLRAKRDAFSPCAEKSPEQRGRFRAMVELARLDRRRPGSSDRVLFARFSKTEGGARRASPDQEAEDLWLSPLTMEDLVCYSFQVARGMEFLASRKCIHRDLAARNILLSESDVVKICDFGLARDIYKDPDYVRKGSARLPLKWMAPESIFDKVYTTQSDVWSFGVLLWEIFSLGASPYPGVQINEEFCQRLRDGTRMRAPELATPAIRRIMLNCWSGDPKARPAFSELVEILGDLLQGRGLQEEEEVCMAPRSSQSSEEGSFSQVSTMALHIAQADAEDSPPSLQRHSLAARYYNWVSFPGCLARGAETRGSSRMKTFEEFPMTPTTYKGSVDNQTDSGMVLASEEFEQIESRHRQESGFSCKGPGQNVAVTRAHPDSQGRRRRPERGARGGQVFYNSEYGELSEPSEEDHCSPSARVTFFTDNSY
Serine/threonine-protein kinase SIK2 (Homo sapiens), sequence (Q9H0K1 whole entry, looked up): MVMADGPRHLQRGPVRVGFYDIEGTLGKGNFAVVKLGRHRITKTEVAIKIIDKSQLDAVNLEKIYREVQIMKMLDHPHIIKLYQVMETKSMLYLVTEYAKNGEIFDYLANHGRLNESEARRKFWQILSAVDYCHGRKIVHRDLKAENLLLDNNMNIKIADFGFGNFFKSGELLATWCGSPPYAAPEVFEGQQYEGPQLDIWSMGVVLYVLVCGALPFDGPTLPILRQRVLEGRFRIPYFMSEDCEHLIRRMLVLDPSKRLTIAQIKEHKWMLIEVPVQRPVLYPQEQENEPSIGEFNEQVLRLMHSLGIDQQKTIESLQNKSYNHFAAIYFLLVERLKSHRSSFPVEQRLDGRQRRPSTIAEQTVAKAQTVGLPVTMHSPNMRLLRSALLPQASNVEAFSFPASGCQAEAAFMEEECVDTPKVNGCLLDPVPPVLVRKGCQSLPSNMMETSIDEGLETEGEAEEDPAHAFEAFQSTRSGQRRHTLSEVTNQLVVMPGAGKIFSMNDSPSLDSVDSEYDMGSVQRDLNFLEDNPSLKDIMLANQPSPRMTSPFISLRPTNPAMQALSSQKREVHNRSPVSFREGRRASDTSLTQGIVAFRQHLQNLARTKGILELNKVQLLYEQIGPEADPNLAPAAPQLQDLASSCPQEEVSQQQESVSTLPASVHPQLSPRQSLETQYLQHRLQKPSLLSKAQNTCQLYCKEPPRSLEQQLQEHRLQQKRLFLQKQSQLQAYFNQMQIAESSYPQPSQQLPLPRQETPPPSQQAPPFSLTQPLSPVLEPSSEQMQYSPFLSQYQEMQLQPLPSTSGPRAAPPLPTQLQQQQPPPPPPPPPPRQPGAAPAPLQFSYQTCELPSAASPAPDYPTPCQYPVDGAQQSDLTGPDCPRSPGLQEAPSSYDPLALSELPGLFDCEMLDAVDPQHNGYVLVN
Mitogen-activated protein kinase 8 (Homo sapiens), sequence (P45983 whole entry): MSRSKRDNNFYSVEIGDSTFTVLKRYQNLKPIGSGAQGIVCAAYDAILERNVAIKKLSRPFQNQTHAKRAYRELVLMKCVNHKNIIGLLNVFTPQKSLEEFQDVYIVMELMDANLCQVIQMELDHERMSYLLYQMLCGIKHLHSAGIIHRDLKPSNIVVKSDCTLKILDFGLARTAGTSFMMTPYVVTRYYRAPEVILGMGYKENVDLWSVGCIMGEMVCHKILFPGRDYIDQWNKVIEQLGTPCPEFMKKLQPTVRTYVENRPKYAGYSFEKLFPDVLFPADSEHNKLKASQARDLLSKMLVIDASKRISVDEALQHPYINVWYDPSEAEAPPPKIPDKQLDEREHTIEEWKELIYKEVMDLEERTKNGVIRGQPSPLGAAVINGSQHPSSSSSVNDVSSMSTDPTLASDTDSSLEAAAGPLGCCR
Serine/threonine-protein kinase PLK1 (Homo sapiens), sequence (P53350 whole entry, canonical isoform): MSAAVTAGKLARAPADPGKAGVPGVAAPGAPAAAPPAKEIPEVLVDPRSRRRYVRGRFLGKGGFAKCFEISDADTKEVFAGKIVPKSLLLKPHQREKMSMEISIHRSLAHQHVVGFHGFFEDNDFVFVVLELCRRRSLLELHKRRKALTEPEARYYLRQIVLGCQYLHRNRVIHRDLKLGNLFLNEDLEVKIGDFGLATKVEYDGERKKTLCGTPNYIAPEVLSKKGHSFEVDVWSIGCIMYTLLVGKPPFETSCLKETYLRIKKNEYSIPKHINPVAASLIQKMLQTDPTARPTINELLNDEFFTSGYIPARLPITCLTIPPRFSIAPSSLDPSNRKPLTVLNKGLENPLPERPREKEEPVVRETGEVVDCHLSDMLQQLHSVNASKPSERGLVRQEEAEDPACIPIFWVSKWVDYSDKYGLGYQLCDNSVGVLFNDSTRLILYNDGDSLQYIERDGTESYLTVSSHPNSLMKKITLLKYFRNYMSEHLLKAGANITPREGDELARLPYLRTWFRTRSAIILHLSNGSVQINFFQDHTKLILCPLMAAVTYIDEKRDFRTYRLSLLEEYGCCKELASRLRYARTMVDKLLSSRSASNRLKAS
Receptor tyrosine-protein kinase erbB-2, sequence (P04626 whole entry): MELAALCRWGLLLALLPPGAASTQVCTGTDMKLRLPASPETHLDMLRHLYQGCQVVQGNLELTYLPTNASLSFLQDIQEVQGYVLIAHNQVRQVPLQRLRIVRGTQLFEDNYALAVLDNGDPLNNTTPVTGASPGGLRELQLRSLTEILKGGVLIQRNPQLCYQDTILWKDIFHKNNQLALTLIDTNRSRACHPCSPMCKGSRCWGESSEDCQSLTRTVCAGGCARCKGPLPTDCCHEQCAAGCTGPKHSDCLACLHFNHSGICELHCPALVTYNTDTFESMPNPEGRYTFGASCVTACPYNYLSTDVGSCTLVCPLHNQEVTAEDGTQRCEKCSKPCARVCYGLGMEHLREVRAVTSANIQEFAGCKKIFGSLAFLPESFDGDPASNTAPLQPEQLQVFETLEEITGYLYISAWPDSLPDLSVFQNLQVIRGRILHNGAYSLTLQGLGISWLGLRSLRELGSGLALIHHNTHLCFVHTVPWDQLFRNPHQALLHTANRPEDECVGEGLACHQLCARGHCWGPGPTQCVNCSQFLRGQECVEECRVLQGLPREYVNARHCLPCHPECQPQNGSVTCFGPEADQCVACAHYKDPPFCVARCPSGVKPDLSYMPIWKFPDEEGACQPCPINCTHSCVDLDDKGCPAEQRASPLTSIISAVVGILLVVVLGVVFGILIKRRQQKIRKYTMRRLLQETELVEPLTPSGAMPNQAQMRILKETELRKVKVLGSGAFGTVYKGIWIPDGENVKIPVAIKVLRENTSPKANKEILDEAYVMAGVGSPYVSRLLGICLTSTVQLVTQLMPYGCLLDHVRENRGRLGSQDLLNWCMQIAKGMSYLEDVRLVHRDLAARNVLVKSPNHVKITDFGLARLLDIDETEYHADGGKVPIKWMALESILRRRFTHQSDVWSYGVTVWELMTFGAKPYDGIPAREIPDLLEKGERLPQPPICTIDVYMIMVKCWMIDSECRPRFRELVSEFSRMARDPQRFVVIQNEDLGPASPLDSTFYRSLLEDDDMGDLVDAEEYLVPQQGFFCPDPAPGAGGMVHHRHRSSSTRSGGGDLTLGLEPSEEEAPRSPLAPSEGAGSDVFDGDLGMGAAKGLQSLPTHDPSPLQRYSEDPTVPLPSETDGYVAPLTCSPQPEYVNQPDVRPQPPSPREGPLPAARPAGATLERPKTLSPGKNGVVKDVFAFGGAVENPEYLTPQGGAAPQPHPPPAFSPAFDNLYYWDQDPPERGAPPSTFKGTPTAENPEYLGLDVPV

residual activity [1]	residual activity [2]	pIC50 [3]	residual activity [4]	residual activity [5]	residual activity [6]	residual activity [7]	residual activity [8]	residual activity [9]	residual activity [10]	Structure (SMILES)
106%	107%	6.85	105%	110%	123%	147%	96%	103%	101%	COc1cc2c(Oc3ccc(-c4nc5ccccc5s4)cc3)ncnc2cc1OCCCN1CCCC1
101%	241%	6.72	106%	62%	100%	97%	94%	94%	142%	COc1cc2c(Oc3ccc(-c4nc5ccccc5s4)cc3F)ncnc2cc1OCCCN1CCN(C)CC1
98%	141%	6.92	108%	91%	134%	156%	115%	95%	131%	COc1cc2c(Oc3ccc(-c4nc5ccccc5s4)cc3)ncnc2cc1OCCCN1CCN(C)CC1
